GASC1 inh = inhibitors of human demethylase GASC-1 KDM4C; inhibition, % at 12.5 µM; 96,000 compounds, 0.15% hits; Q9H3R0; GST-KDM4C 2-372, H3K9me3 peptide, LANCE TR-FRET; AID 720574;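 active = mean replicate inhibition above about 25%, with at least 55% of replicates also reaching it, limit read from the data, passing the limit was not always enough; inconclusive = only one of those two conditions met; inactive = neither condition met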
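material = GST-tagged GASC-1 (JMJD2C) catalytic fragment, aa 2-372 | amount = enzyme final amount 10 nM | medium = HEPES buffer, pH 7.5, plus ascorbate | also added = H3K9me3 peptide substrate, Fe(II), 2-oxoglutarate | dosing = single dose | times = 30 min demethylation and 1 h detection at room temperature | detection = LANCE TR-FRET | read-out basis = Fall in 671/618 emission ratio as inhibition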
IDH1 mut inh = IDH1 R132H (human) inhibition; inhibition, % at 10 µM; O75874; 70,000 compounds, 0.18% hits; IDH1 R132H reductase, diaphorase/resazurin fluorescence, 60 min; AID 624101; in the data active = inhibition above about 34%; inconclusive = no clear call, values can overlap the other calls; inactive = below about 11%;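 note: 0% = DMSO and 100% = no enzyme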
Target sequence (O75874 whole entry R132H): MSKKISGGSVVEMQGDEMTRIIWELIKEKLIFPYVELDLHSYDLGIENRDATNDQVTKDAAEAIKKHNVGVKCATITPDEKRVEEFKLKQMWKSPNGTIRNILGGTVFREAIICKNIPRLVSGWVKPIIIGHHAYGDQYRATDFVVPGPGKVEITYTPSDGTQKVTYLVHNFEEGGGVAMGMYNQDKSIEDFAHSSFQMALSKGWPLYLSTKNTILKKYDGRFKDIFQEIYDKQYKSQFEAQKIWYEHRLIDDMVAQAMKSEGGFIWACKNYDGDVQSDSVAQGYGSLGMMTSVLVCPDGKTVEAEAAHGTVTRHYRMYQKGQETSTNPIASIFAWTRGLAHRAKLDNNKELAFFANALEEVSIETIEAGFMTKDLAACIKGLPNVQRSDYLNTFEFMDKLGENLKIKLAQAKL
Pf Dd2 growth = inhibitors of Plasmodium falciparum Dd2 growth; P. falciparum Dd2 growth, SYBR Green, 72 h; hits give low values; activity change, % at 10 µM; 94,000 compounds, 2.3% hits; AID 1159554; in the data active = activity change below about -80%; inconclusive = no clear call, values can overlap the other calls
Tcruzi prolif = blocks T. cruzi growth in NIH3T3 culture | inhibition, % at 8.34 µM | 77,000 compounds, 5.9% hits | AID 624255 | T. cruzi beta-gal in NIH3T3, GalScreen luminescence, 90 h;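 active = mean inhibition above about 93%, with at least 55% of replicates each passing it, limit read from the data, passing the limit was not always enough; inconclusive = only one of those two conditions holds; inactive = neither condition holds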
Active calls of the source: *; ? = inconclusive; · = no result given. Sampled rows, rich in hits. Any-hit rate of the full collection: about 5.8%.

SMILES	GASC1 inh	IDH1 mut inh	Pf Dd2 growth	Tcruzi prolif
CCCC(=O)N1CCC2(CC1)CN(Cc1ccccc1F)[C@@H](CO)c1c2c2ccc(OC)cc2n1C	-4	·	-83*	·
O=C(CSCc1ccccc1Br)Nc1cccnc1	·	10	·	·
COc1ccc(C#Cc2ccc3c(c2)[C@@H]2[C@@H](CCN2C(=O)C2CCCC2)[C@H](CO)N3)cc1	3	·	-84*	·
COc1c(OC)c2c(C)cccc2oc1=O	·	0	·	·
CO[C@H]1CN(C)C(=O)c2cc(NC(=O)c3ccc(-c4ccccc4)cc3)ccc2OC[C@H](C)NC[C@H]1C	·	0	-92*	·
C[C@@H]1CN([C@@H](C)CO)S(=O)(=O)c2ccc(-c3ccc(C(=O)N(C)C)cc3)cc2O[C@H]1CN(C)Cc1ccc2c(c1)OCO2	-1	·	-84*	·
O=C(CN1CCOCC1)N1CCCCN2[C@@H](CO)[C@H](c3ccc(C#Cc4ccccc4)cc3)[C@@H]2C1	0	·	12	85
CN1C(=O)c2cc(NC(=O)c3cccc(C(F)(F)F)c3)ccc2OC[C@@H]2O[C@@H](CC(=O)NCCN3CCCC3)CC[C@H]21	3	·	-15	2
Cc1ccc(S(=O)(=O)N(C)C[C@@H]2Oc3cc(C#Cc4ccncc4)ccc3S(=O)(=O)N([C@H](C)CO)C[C@@H]2C)cc1	-15	-1	-70	62
C[C@@H]1CN([C@@H](C)CO)C(=O)c2cccc(NS(=O)(=O)c3ccc(Cl)cc3)c2O[C@@H]1CN(C)Cc1ccc(C(=O)Nc2ccccc2N)cc1	-1	·	-92*	99
COCC(=O)N1CC2(C1)CN(Cc1cccc(Cl)c1)[C@@H](CO)c1[nH]c3cc(OC)ccc3c12	0	·	-92*	·
CCCN(C)C[C@H]1OCCCC[C@@H](C)Oc2ccc(NC(=O)Nc3ccc4c(c3)OCO4)cc2C(=O)N([C@H](C)CO)C[C@@H]1C	0	·	-86*	80
O=C(NCC[C@H]1CC[C@H](NC(=O)c2cccnc2)[C@H](CO)O1)Nc1ccc(F)cc1	65*	94*	-16	21
C[C@@H]1CCCCO[C@H](CN(C)C(=O)Nc2cccc3ccccc23)[C@@H](C)CN([C@@H](C)CO)C(=O)c2cc(NC(=O)C3CCCCC3)ccc2O1	0	·	-85*	52
N#C[C@H]1[C@H](c2ccc(C#Cc3ccccc3F)cc2)[C@H](CO)N1C(=O)c1cccnc1	-2	·	-87*	91
Cc1cc(C)c2nc(-c3cccnc3)cc(C(=O)Nc3c(C)nn(Cc4ccccc4C)c3C)c2c1	·	0	·	·
OC[C@@H]1Nc2ccc(-c3ccc(F)cc3)cc2[C@H]2[C@@H]1CCN2Cc1ccc(F)cc1	0	·	-68	44
COc1ccc2c3c(n(C)c2c1)[C@@H](CO)N(C(=O)C1CC1)CC31CCN(C(=O)Nc2cccc(F)c2)CC1	-3	·	-91*	·
COc1ccc(NC(=O)N(C)C[C@H]2OCc3ccccc3-c3c(n(C)c4ccccc34)C(=O)N([C@@H](C)CO)C[C@@H]2C)c(OC)c1	-1	·	-85*	43
CC(C)C#Cc1ccc([C@H]2[C@H](CO)N3CCCCN(C(=O)c4ccc5c(c4)OCO5)C[C@@H]23)cc1	-1	·	-41	70
CCOc1cc(C2NC(=S)NC(C)=C2C(=O)Nc2ccccc2C(=O)OC)cc(Br)c1O (stereo unspecified)	·	0	·	·
CC(C)(C)[S@](=O)N1Cc2cc(C(=O)NC3CCC3)nc(-c3cccc(Br)c3)c2[C@@H]1CCO	-2	·	-85*	·
COc1ccc2c3c(n(C)c2c1)[C@H](CO)N(CC1CC1)CC31CCN(Cc2ccc(F)cc2)CC1	0	·	-85*	·
C[C@@H]1CN([C@@H](C)CO)C(=O)c2c(c3ccccc3n2C)-c2ccccc2CO[C@@H]1CN(C)S(=O)(=O)c1ccc(C(F)(F)F)cc1	0	·	-89*	·
C[C@@H]1CN([C@@H](C)CO)C(=O)c2cc(NC(=O)Cc3ccccc3)ccc2O[C@@H](C)CCCCO[C@@H]1CN(C)C(=O)Nc1cccc2ccccc12	-2	4	-94*	1
SMILES	GASC1 inh	IDH1 mut inh	Pf Dd2 growth	Tcruzi prolif
NC(=O)CSc1ncn(-c2ccccc2)n1	·	0	·	·
O=C(CCCCCC(=O)Nc1ccccc1O)N/N=C/c1cccnc1	·	0	·	·
CCCNC(=O)C[C@H]1C[C@@H]2c3cc(NC(=O)CN(C)C)ccc3O[C@@H]2[C@H](CO)O1	3	0	1	3
COc1ccc2c3c(n(C)c2c1)[C@@H](CO)NCC31CCN(Cc2ccccc2F)CC1	-1	·	-78	·
C[C@@H]1CN([C@H](C)CO)C(=O)c2ccccc2-c2ccccc2CO[C@H]1CN(C)C(=O)Nc1cccc(C(F)(F)F)c1	0	·	-87*	75
O=C(NC1CCC1)[C@@H]1[C@@H](CO)[C@@H]2Cn3c(ccc(-c4ccc(F)cc4)c3=O)[C@H]1N2Cc1cocn1	1	·	12	·
Cc1ccc(S(=O)(=O)N(C)C[C@@H]2Oc3cc(C#Cc4ccncc4)ccc3S(=O)(=O)N([C@@H](C)CO)C[C@@H]2C)cc1	-14	-2	-85*	-9
O=[N+]([O-])c1cc(C(F)(F)F)ccc1N(CCO)CCO	·	1	·	·
COc1ccc(S(=O)(=O)N(C)C[C@@H]2OCCCC[C@H](C)Oc3ccc(NS(=O)(=O)c4ccc(Cl)cc4)cc3C(=O)N([C@H](C)CO)C[C@@H]2C)cc1	-1	2	-89*	·
C[C@@H]1CN([C@H](C)CO)C(=O)c2cccc(NC(=O)c3ccc(-c4nccs4)cc3)c2O[C@H]1CN(C)Cc1ccc(C(F)(F)F)cc1	0	1	-91*	96
C[C@H]1CN([C@@H](C)CO)C(=O)c2c(c3ccccc3n2C)-c2ccccc2CO[C@@H]1CN(C)C(=O)Nc1ccc(-c2ccccc2)cc1	-4	·	-89*	·
O=C(NCc1c(OC(=O)c2ccccc2[N+](=O)[O-])ccc2ccccc12)c1ccccc1	·	1	·	·
CC(C)(C)Nc1nc(SCC(N)=O)nc(N2CCOCC2)n1	·	0	·	·
Cc1ccccc1S(=O)(=O)N(C)C[C@@H]1OCc2ccccc2-c2c(n(C)c3ccccc23)C(=O)N([C@@H](C)CO)C[C@H]1C	-3	·	?	62
Cc1ccccc1S(=O)(=O)N1CCCCN2[C@H](C1)[C@@H](c1ccc(C#CCN(C)C)cc1)[C@@H]2CO	0	·	2	38
O=C(O)C[C@@H]1C[C@H]2c3cc(NC(=O)Nc4ccc(C(F)(F)F)cc4)ccc3O[C@H]2[C@@H](CO)O1	-1	0	12	-8
CCCN(C)C[C@H]1OCCCC[C@H](C)Oc2ccc(NS(=O)(=O)c3ccc(F)cc3)cc2C(=O)N([C@@H](C)CO)C[C@@H]1C	-1	3	-85*	72
COc1ccc(C#Cc2ccc3c(c2)[C@H]2[C@H](CCN2C(=O)c2ccccn2)[C@H](CO)N3)cc1	-2	·	-88*	·
C[C@H](CO)N1C[C@H](C)[C@H](CN(C)Cc2ccc(C(=O)Nc3ccccc3N)cc2)Oc2c(NS(=O)(=O)c3ccccc3)cccc2C1=O	-1	1	-86*	·
C[C@@H]1CN([C@H](C)CO)C(=O)c2cccc(NC(=O)Nc3ccc(F)cc3)c2O[C@H]1CN(C)Cc1ccc(C(=O)Nc2ccccc2N)cc1	2	·	-78	·
Cc1ccc(N(C(C)C(=O)Nc2cc(Cl)cc(Cl)c2)S(C)(=O)=O)cc1 (stereo unspecified)	·	0	·	·

Screening results: PubChem, Broad Institute
